# Reference: ChEMBL document CHEMBL4145576, “Isolation, Synthesis, and Antisepsis Effects of a C-Methylcoumarinochromone Isolated from Abronia nana Cell Culture” (J Nat Prod, 2018)
# The source made the active and inactive calls. No cut-off for these calls is given here.
# How the values were obtained:
# Mus musculus [1] = assay: Antisepsis activity in C57BL/6 mouse CLP surgery model assessed as reduction in bacterial burden in peritoneal lavage fluid at 28 to 56 ug/kg, iv measured after 24 hrs; assay type: functional, organism-based
# How it was run: (§1)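 Male C57BL/6 mice (27 g) underwent CLP: cecum ligated 5 mm from tip and punctured once with a 22-gauge needle. Peritoneal lavage fluid and blood collected 24 h after CLP and centrifuged. Diluted samples plated on 5% sheep blood agar at 37 °C for 24 h, then CFUs counted; n = 10.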
# [2] = target: T1, High mobility group protein B1 (Homo sapiens) (UniProt P09429); assay: Inhibition of HMGB1-mediated E-selectin expression level in HUVEC at 0.1 to 1 uM after 6 hrs by ELISA; assay type: cell-based
# T1 sequence (whole entry): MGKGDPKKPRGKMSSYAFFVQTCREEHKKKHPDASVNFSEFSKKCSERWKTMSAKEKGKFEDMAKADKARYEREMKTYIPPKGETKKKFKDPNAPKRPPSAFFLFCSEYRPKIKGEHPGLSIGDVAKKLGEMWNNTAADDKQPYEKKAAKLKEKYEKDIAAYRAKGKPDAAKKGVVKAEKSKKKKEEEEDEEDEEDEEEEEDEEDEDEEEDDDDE
# How it was run: (§2)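 Confluent HUVECs treated with HMGB1 (1 μg/mL, 16 h), then compound (0–1 μM) for 6 h. Cells fixed in 1% paraformaldehyde and probed with anti-VCAM-1, ICAM-1 or E-selectin (1:50, 1 h, 37 °C). Peroxidase anti-mouse IgG (1:2000) added, developed with o-phenylenediamine, read at 490 nm.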
# Mus musculus [3] = assay: Antisepsis activity in C57BL/6 mouse assessed as inhibition of CLP-induced creatinine level in plasma at 28 to 56 ug/kg, iv at 12 and 50 hrs post CLP surgery; assay type: functional, organism-based
# How it was run: (§3)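 Male C57BL/6 mice underwent CLP and received compound iv (28 or 56 μg/kg) at 12 and 50 h after CLP. Animals bled out. AST, ALT, BUN, creatinine and LDH measured in plasma/serum with biochemical kits. IL-1β, IL-6, IL-10, MCP-1 and TNF-α measured by ELISA. Means ± SD of five independent experiments.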
# [4] = target: T1, High mobility group protein B1 (Homo sapiens); assay: Inhibition of HMGB1-mediated human neutrophil migration in HUVEC after 6 hrs by crystal violet staining based microscopy; assay type: cell-based
# How it was run: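 HUVECs (6 × 10^4 cells/well) grown 3 days on 8 μm Transwells, then treated with HMGB1 (1 μg/mL, 16 h) and compound for 6 h before cells added to the upper chamber. Migrated cells fixed in 8% glutaraldehyde and stained with 0.25% crystal violet. Nine 200× fields per well counted; run in duplicate; migration index.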
# Mus musculus [5] = assay: Antisepsis activity in C57BL/6 mouse assessed as inhibition of CLP-induced death at 56 ug/kg, iv measured 12 hrs post CLP; assay type: functional, organism-based
# Mus musculus [6] = assay: Antisepsis activity in C57BL/6 mouse assessed as inhibition of CLP-induced IL-6 level in blood at 28 to 56 ug/kg, iv at 12 and 50 hrs post CLP surgery by ELISA; assay type: functional, organism-based; how it was run: as §3
# HUVEC [7] = assay: Cytotoxicity against HUVEC assessed as reduction in cell viability up to 5 uM after 48 hrs by MTT assay; assay type: cell-based; conditions: human
# How it was run: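 HUVECs (passage 3–5; 5 × 10^3 cells/well) seeded for 24 h, then exposed to compound for 48 h. MTT (1 mg/mL) added for 4 h. Formazan dissolved in DMSO and read at 540 nm.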
# Mus musculus [8] = assay: Antisepsis activity in C57BL/6 mouse assessed as inhibition of CLP-induced blood urea nitrogen level in plasma at 28 to 56 ug/kg, iv at 12 and 50 hrs post CLP surgery; assay type: functional, organism-based; how it was run: as §3
# Mus musculus [9] = assay: Antisepsis activity in C57BL/6 mouse assessed as inhibition of CLP-induced MCP1 level in blood at 28 to 56 ug/kg, iv at 12 and 50 hrs post CLP surgery by ELISA; assay type: functional, organism-based; how it was run: as §3
# Mus musculus [10] = assay: Antisepsis activity in C57BL/6 mouse assessed as inhibition of CLP-induced TNFalpha level in blood at 28 to 56 ug/kg, iv at 12 and 50 hrs post CLP surgery by ELISA; assay type: functional, organism-based; how it was run: as §3
# [11] = target: T1, High mobility group protein B1 (Homo sapiens); assay: Inhibition of HMGB1-mediated VCAM-1 expression level in HUVEC at 0.1 to 1 uM after 6 hrs by ELISA; assay type: cell-based; how it was run: as §2
# [12] = target: T1, High mobility group protein B1 (Homo sapiens); assay: Inhibition of HMGB1-mediated disruption of barrier integrity in HUVEC by measuring flux of albumin-bound evans blue after 6 hrs by spectrophotometric method; assay type: cell-based
# How it was run: (§4)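 HUVECs (5 × 10^4 cells/well) grown 3 days on 3 μm Transwells to confluence. Monolayers exposed to LPS (100 ng/mL, 4 h) or HMGB1 (1 μg/mL, 16 h), or left unstimulated, then treated with compound for 6 h. Flux of albumin-bound Evans blue measured spectrophotometrically.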
# [13] = target: T1, High mobility group protein B1 (Homo sapiens); assay: Inhibition of HMGB1-mediated ICAM-1 expression level in HUVEC at 0.1 to 1 uM after 6 hrs by ELISA; assay type: cell-based; how it was run: as §2
# Mus musculus [14] = assay: Antisepsis activity in C57BL/6 mouse assessed as inhibition of CLP-induced AST level in plasma at 28 to 56 ug/kg, iv at 12 and 50 hrs post CLP surgery; assay type: functional, organism-based; how it was run: as §3
# Mus musculus [15] = assay: Antisepsis activity in C57BL/6 mouse assessed as inhibition of CLP-induced HMGB1 release in serum at 28 to 56 ug/kg, iv administered 12 hrs post CLP challenge by ELISA; assay type: functional, organism-based
# How it was run: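 Male C57BL/6 mice underwent CLP and received compound iv (28 or 56 μg/kg) 12 h later; n = 5. Mice killed 24 h after CLP. Serum HMGB1 measured by ELISA.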
# Mus musculus [16] = assay: Antisepsis activity in C57BL/6 mouse assessed as inhibition of CLP-induced ALT level in plasma at 28 to 56 ug/kg, iv at 12 and 50 hrs post CLP surgery; assay type: functional, organism-based; how it was run: as §3
# Mus musculus [17] = assay: Antisepsis activity in C57BL/6 mouse assessed as inhibition of CLP-induced IL-10 level in blood at 28 to 56 ug/kg, iv at 12 and 50 hrs post CLP surgery by ELISA; assay type: functional, organism-based; how it was run: as §3
# HUVEC [18] = assay: Effect on barrier integrity in HUVEC at 1 uM after 6 hrs by spectrophotometric method; assay type: ADME, cell-based; conditions: human; how it was run: as §4
# [19] = target: T1, High mobility group protein B1 (Homo sapiens); assay: Inhibition of HMGB1-mediated p38 MAPK phosphorylation in HUVEC at 0.1 to 1 uM after 6 hrs by ELISA; assay type: cell-based
# How it was run: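 HUVECs activated with HMGB1 (1 μg/mL, 16 h), then treated with compound for 6 h. Phospho-p38 MAPK measured by ELISA kit.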
# [20] = target: T1, High mobility group protein B1 (Homo sapiens); assay: Inhibition of LPS-induced HMGB1 release in HUVEC at > 0.2 uM pretreated with bacterial LPS for 16 hrs followed by compound treatment measured after 6 hrs by ELISA; assay type: cell-based
# [21] = target: T1, High mobility group protein B1 (Homo sapiens); assay: Inhibition of HMGB1-induced TLR4 expression level in HUVEC at 0.1 to 1 uM after 6 hrs by ELISA; assay type: cell-based
# How it was run: (§5)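 Confluent HUVECs activated with HMGB1 (1 μg/mL, 16 h), then incubated with compound for 6 h. Surface TLR2, TLR4 and RAGE determined by cell-based ELISA with specific antibodies.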
# Mus musculus [22] = assay: Antisepsis activity in C57BL/6 mouse assessed as inhibition of CLP-induced IL-1beta level in blood at 28 to 56 ug/kg, iv at 12 and 50 hrs post CLP surgery by ELISA; assay type: functional, organism-based; how it was run: as §3
# Mus musculus [23] = assay: Antisepsis activity in C57BL/6 mouse CLP surgery model assessed as inhibition of HMGB1-induced leukocyte migration into peritoneal cavity at 28 to 56 ug/kg, iv; assay type: functional, organism-based
# How it was run: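 Mice given HMGB1 (2 μg/mouse) iv for 16 h, then compound (28 or 56 μg/kg) for 6 h. Peritoneal cavity washed with 5 mL saline after 6 h. Fluid diluted in Türk's solution (0.01% crystal violet, 3% acetic acid). Leukocytes counted by light microscopy.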
# [24] = target: T1, High mobility group protein B1 (Homo sapiens); assay: Inhibition of HMGB1-induced RAGE expression level in HUVEC at 0.1 to 1 uM after 6 hrs by ELISA; assay type: cell-based; how it was run: as §5
# [25] = target: T1, High mobility group protein B1 (Homo sapiens); assay: Inhibition of HMGB1-induced TLR2 expression level in HUVEC at 0.1 to 1 uM after 6 hrs by ELISA; assay type: cell-based; how it was run: as §5
# Mus musculus [26] = assay: Antisepsis activity in C57BL/6 mouse CLP surgery model assessed as reduction in bacterial burden in blood at 28 to 56 ug/kg, iv measured after 24 hrs; assay type: functional, organism-based; how it was run: as §1
# Mus musculus [27] = assay: Antisepsis activity in C57BL/6 mouse assessed as inhibition of CLP-induced mortality at 56 ug/kg, iv administered twice daily at 12 and 50 hrs post CLP measured every 6 hrs post CLP for 150 hrs (reference value: 40%); assay type: functional; conditions: C57BL/6, iv
# HUVEC [28] = assay: Effect on HMGB1 release in HUVEC at > 0.2 uM after 6 hrs by ELISA; assay type: ADME, cell-based; conditions: human
# [29] = target: T1, High mobility group protein B1 (Homo sapiens); assay: Inhibition of HMGB1-mediated human neutrophil adhesion in HUVEC after 6 hrs by ELISA; assay type: cell-based
# How it was run: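 HUVEC monolayers treated with HMGB1 (1 μg/mL, 16 h), then compound (0–1 μM) for 6 h. Human neutrophils (1.5 × 10^6 cells/mL) labelled with Vybrant DiD dye and added to the washed monolayers. Adhesion measured by fluorescence.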
# Mus musculus [30] = assay: Antisepsis activity in C57BL/6 mouse assessed as inhibition of CLP-induced lactate dehydrogenase level in plasma at 28 to 56 ug/kg, iv at 12 and 50 hrs post CLP surgery; assay type: functional, organism-based; how it was run: as §3
# Mus musculus [31] = assay: Antisepsis activity in C57BL/6 mouse assessed as inhibition of HMGB1-induced vascular hyperpermeability by measuring amount of evans blue in the peritoneal washings at 28 to 56 ug/kg, iv pretreated with HMGB1 for 16 hrs followed by compound treatment measured after 6 hrs […]; assay type: functional, organism-based
# How it was run: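 Mice given iv HMGB1 (2 μg/mouse) for 16 h, then compound (28 or 56 μg/kg) for 6 h. 1% Evans blue in saline injected iv; mice killed 30 min later. Peritoneal washings (5 mL saline) centrifuged at 200g for 10 min and read at 650 nm. Dye leak read from a standard curve as μg/mouse; n = 5.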
# Lipopolysaccharide (LPS) = assay: Inhibition of bacterial LPS-mediated disruption of barrier integrity in HUVEC by measuring flux of albumin-bound evans blue after 6 hrs by spectrophotometric method; assay type: cell-based; conditions: Bacteria; how it was run: as §4
# Beta-secretase 1 = Beta-secretase 1 (Homo sapiens, UniProt P56817); assay: Inhibition of recombinant human BACE1 using RhEVNLDAEFK-Quencher as substrate after 60 mins by fluorescence assay
# Chain of Beta-secretase 1 (P56817 whole entry): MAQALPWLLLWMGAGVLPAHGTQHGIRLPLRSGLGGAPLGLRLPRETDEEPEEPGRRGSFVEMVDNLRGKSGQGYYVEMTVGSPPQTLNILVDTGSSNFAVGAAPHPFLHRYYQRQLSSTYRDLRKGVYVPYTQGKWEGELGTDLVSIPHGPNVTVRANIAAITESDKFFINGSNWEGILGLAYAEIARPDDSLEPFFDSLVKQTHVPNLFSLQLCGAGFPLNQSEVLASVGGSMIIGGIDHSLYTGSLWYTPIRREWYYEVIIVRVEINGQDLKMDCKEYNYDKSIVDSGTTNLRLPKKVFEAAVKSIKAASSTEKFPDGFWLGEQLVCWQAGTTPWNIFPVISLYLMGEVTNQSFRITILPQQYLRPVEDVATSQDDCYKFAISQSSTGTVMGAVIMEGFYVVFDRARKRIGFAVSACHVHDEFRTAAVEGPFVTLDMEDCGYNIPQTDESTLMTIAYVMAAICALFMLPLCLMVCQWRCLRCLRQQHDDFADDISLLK
compound,measurement,setting,value
Cc1c(O)cc2oc3oc4ccccc4c3c(=O)c2c1O,Activity,Mus musculus [1],Active
same,inhibition,[2],Active
same,inhibition,Mus musculus [3],Active
same,inhibition,[4],Dose-dependent effect
same,inhibition,Mus musculus [5],inactive
same,inhibition,Mus musculus [6],Active
same,Activity,HUVEC [7],Non-Toxic
same,inhibition,Mus musculus [8],Active
same,inhibition,Mus musculus [9],Active
same,inhibition,Mus musculus [10],Active
same,inhibition,[11],Active
same,inhibition,[12],Dose-dependent effect
same,inhibition,[13],Active
same,inhibition,Mus musculus [14],Active
same,inhibition,Mus musculus [15],Active
same,inhibition,Mus musculus [16],Active
same,inhibition,Mus musculus [17],Active
same,Activity,HUVEC [18],Non-Toxic
same,inhibition,[19],Active
same,inhibition,[20],Active
same,inhibition,[21],Active
same,inhibition,Mus musculus [22],Active
same,inhibition,Mus musculus [23],Active
same,inhibition,[24],Active
same,inhibition,[25],Active
same,Activity,Mus musculus [26],Active
same,mortality at 0.056 mg/kg,Mus musculus [27],60%
same,Activity,HUVEC [28],Non-Toxic
same,inhibition,[29],Dose-dependent effect
same,inhibition,Mus musculus [30],Active
same,inhibition,Mus musculus [31],Active
same,inhibition,Lipopolysaccharide (LPS),Dose-dependent effect
Cc1c(O)cc2oc3c(c(=O)c2c1O)-c1ccc(O)cc1OC3O (stereo not drawn) [BOERAVINONE E],IC50,Beta-secretase 1,5.6 µM
